Reference: ChEMBL document CHEMBL1140016, “Arylpropanolamines: selective beta3 agonists arising from strategies to mitigate phase I metabolic transformations” (Bioorg Med Chem Lett, 2007)

Columns and labels:
[1] = target: Beta-1 adrenergic receptor (Cavia porcellus) (UniProt B0FL73); experiment: Intrinsic activity at adrenergic beta-1 receptor in spontaneously beating guinea pig atria assessed as acceleration in contraction relative to isoproterenol
[2] = tested on: African green monkey; experiment: Ratio of effect on tachycardia to ED50 for lipolysis in African green monkey; format: functional, Chlorocebus sabaeus
How it was run: (§1)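 Compounds were given iv to ketamine-sedated African green monkeys across a range of doses. Lipolysis ED50 (mg/kg) came from the rise in serum free fatty acids. Onset doses were the lowest doses giving a statistically significant rise in heart rate (β1) or fall in serum K+ (β2). Each margin is the onset dose divided by the lipolysis ED50.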

[3] = tested on: African green monkey; experiment: Effect on potassium levels in African green monkey serum at 0.1 mg/kg, iv; format: functional, Chlorocebus sabaeus; set-up: unit not given beside the values
How it was run: (§2)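 Single iv dose given to ketamine-sedated African green monkeys, either 0.1 or 0.5 mg/kg as the line states. Three read-outs were recorded after dosing: change in serum free fatty acids (β3 lipolysis), change in serum K+ (a decrease is β2-mediated) and change in heart rate (β1/β2 tachycardia). Changes were tested for significance at P < 0.05.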

[4] = target: T1, Beta-3 adrenergic receptor (Homo sapiens, UniProt P13945); experiment: Displacement of [125I]iodocyanopindolol from cloned human adrenergic beta-3 receptor expressed in CHO cells; format: cell-based
Target sequence in this assay (P13945 whole entry): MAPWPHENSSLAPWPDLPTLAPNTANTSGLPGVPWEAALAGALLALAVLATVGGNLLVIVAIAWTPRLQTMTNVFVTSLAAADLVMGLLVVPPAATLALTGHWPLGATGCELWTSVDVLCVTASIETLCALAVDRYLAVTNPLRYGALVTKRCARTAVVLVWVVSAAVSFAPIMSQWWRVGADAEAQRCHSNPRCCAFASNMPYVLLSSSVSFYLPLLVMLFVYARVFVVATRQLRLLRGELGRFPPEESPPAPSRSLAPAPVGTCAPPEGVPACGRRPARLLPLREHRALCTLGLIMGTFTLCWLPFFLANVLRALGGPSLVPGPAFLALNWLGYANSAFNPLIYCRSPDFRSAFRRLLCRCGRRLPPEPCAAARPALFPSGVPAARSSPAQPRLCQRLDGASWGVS

[5] = tested on: African green monkey; experiment: Ratio of serum potassium concentration to ED50 for lipolysis in African green monkey; format: functional, Chlorocebus sabaeus; how it was run: as §1
[6] = target: Beta-1 adrenergic receptor (Homo sapiens, UniProt P08588); experiment: Displacement of [125I]iodocyanopindolol from human cloned adrenergic beta-1 receptor expressed in CHO cells; format: cell-based
Chain of Beta-1 adrenergic receptor (P08588 whole entry): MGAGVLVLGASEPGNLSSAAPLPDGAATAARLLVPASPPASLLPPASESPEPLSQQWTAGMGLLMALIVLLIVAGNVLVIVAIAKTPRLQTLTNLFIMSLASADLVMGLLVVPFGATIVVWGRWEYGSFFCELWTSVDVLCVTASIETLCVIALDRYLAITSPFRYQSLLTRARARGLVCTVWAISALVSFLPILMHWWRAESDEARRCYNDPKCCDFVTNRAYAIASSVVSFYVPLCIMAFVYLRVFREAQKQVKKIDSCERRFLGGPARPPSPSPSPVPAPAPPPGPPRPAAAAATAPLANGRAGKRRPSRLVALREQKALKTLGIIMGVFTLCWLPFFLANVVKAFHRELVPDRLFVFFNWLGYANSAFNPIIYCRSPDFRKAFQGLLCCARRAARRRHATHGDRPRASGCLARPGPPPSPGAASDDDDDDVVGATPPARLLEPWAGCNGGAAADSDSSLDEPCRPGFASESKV

[7] = tested on: African green monkey; experiment: Effect on African green monkey assessed as change in free fatty acid level at 0.1 mg/kg, iv; format: functional, Chlorocebus sabaeus; how it was run: as §2
[8] = tested on: African green monkey; experiment: Effect on tachycardia in African green monkey assessed as change in heart rate at 0.1 mg/kg, iv; format: functional, Chlorocebus sabaeus; how it was run: as §2
[9] = target: T1, Beta-3 adrenergic receptor; experiment: Intrinsic activity at human cloned adrenergic beta3 receptor expressed in CHO cells assessed as cAMP accumulation relative to isoproterenol; format: functional, cell-based
Target sequence in this assay (P13945 whole entry, looked up): as the sequence (P13945 whole entry) above

[10] = tested on: African green monkey; experiment: Effect on lipolysis in iv dosed African green monkey; format: functional; conditions: Chlorocebus sabaeus; how it was run: as §1
[11] = target: Beta-2 adrenergic receptor (Homo sapiens, UniProt P07550); experiment: Displacement of [125I]iodocyanopindolol from human cloned adrenergic beta-2 receptor expressed in CHO cells; format: cell-based
Chain of Beta-2 adrenergic receptor (P07550 whole entry): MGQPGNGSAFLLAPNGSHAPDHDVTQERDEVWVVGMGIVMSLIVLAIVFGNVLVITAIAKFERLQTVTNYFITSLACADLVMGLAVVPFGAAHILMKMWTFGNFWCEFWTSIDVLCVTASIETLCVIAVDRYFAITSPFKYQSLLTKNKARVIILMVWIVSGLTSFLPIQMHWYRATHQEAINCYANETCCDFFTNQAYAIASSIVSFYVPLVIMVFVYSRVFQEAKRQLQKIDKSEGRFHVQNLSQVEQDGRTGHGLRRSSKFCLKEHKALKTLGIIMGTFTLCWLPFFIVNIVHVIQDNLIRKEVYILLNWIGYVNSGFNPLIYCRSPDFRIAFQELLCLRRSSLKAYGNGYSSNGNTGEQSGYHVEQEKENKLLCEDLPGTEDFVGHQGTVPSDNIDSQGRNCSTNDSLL

[12] = tested on: African green monkey; experiment: Effect on tachycardia in African green monkey assessed as change in heart rate at 0.5 mg/kg, iv; format: functional, Chlorocebus sabaeus; how it was run: as §2
[13] = tested on: African green monkey; experiment: Effect on free fatty acid level in African green monkey serum at 0.5 mg/kg, iv; format: functional, Chlorocebus sabaeus; how it was run: as §2
[14] = tested on: African green monkey; experiment: Effect on African green monkey serum assessed as potassium concentration at 0.5 mg/kg, iv; format: functional, Chlorocebus sabaeus; how it was run: as §2

Chain of Beta-1 adrenergic receptor (Cavia porcellus) (B0FL73 1-467): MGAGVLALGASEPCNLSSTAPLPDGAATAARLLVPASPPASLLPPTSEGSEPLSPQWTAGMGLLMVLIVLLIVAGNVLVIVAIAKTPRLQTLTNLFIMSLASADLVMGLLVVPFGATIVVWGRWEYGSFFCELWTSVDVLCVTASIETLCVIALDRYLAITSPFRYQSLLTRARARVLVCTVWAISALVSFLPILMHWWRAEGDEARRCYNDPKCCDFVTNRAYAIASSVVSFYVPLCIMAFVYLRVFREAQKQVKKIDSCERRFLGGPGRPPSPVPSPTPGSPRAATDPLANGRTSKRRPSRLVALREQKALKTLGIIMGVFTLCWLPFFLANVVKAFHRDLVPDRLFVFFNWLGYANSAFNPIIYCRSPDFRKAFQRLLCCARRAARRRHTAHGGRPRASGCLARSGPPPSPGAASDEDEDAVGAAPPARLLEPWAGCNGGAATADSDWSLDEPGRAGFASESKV

| SMILES | Intrinsic activity [1] | Ratio [2] | Activity [3] | Ki [4] | Ratio [5] | Ki [6] | Activity [7] | Activity [8] | Intrinsic activity [9] | ED50 [10] | Ki [11] | Activity [12] | Activity [13] | Activity [14] |
| --- | --- | --- | --- | --- | --- | --- | --- | --- | --- | --- | --- | --- | --- | --- |
| COc1ccc([C@@H](Cc2ccccc2)NC[C@@H](O)Cc2ccc(O)c(NS(C)(=O)=O)c2)cc1OC | 60% | 3 | -0.08 | 6 nM | >55 | 2600 nM | 1.06 | 24 | 86% | 9 µg/kg | 66 nM |  |  |  |
| COc1ccc(C(NC[C@H](O)c2ccc(O)c(NS(C)(=O)=O)c2F)c2ccc(OC)cc2)cc1 |  |  |  | 1700 nM |  |  |  |  | 24% |  |  | 4 | 0.39 | -0.49 |
